Measurements: ChEMBL document CHEMBL1123603, “Synthesis of angiotensin II antagonists with variations in position 5” (J Med Chem, 1987)
Square brackets hold non-standard residues; d marks the D form. Peptide text beside a SMILES is read from it. * marks the point of attachment. Gly(cPent) = N[C@H](C(=O)O)C1CCCC1; Chg = N[C@H](C(=O)O)C1CCCCC1; Lac = C[C@H](O)C(=O)O; Glycolyl = O=C(CO)*; Sar = CNCC(=O)O

Assays:
Rattus norvegicus [1] = test: Tested in vivo on the angiotensin II induced rise of blood pressure after intravenous administration of 1.25 ug/kg in conscious rats; type: functional
Outline: (§1)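 Conscious, free-moving rats, carotid artery linked to a pressure transducer 24 h after surgery. One analogue per rat, in 0.9% NaCl with 5 g/L BSA, given as a 10-s iv bolus into the jugular vein. Doses 1.25–20 μg/kg in random order, one every 20 min. Maximal blood pressure rise recorded; 6 rats; ANOVA with Dunnett's test.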

[2] = target: Angiotensin II receptor (Oryctolagus cuniculus); test: Antagonistic effect against Angiotensin II receptor in rabbit aortic strip
Rattus norvegicus [3] = test: Tested in vivo on the angiotensin II induced rise of blood pressure after intravenous administration of 10 ug/kg in conscious rats; type: functional; outline: as §1
Angiotensin II receptor = target: T1, Angiotensin II receptor (Rattus norvegicus, UniProt P29089+P25095+P35351); test: Antagonistic effect against Angiotensin II receptor in zona glomerulosa; type: functional
T1 sequence (P29089 whole entry): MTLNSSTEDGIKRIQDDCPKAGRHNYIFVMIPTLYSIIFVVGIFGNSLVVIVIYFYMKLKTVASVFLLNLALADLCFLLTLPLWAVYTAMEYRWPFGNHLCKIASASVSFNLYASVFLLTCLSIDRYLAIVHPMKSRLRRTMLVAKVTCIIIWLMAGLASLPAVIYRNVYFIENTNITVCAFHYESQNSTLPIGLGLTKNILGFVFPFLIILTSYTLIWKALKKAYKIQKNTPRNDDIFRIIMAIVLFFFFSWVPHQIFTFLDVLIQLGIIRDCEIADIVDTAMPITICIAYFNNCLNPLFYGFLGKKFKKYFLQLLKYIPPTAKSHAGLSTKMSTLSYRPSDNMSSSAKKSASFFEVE
T1 sequence (P25095 whole entry): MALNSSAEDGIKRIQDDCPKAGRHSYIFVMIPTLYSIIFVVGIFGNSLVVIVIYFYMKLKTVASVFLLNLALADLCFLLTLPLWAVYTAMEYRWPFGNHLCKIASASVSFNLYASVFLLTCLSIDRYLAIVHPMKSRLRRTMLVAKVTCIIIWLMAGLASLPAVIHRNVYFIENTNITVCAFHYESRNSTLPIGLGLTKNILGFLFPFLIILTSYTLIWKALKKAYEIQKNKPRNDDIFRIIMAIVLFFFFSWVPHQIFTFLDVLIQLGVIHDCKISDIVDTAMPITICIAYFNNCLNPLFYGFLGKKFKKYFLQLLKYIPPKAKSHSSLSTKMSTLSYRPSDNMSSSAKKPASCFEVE
T1 sequence (P35351 whole entry): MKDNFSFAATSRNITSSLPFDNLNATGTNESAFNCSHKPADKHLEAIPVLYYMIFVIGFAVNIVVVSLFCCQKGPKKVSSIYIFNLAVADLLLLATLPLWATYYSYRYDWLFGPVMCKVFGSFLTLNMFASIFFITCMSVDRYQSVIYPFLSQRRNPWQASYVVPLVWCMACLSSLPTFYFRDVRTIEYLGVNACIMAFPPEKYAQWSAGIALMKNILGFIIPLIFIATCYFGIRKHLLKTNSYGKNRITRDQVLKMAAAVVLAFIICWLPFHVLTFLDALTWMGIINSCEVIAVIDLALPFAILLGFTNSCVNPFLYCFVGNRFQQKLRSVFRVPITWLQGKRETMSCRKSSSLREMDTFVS
Outline: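 Dispersed zona glomerulosa cells from male CFY rats, 250–300 g. Capsules digested with collagenase 2 mg/mL and DNase 0.1 mg/mL, 2 × 25 min at 37 °C. Cells 3.0–3.5 × 10⁶/mL in Krebs–Ringer glucose buffer, 5 g/L albumin. Antagonists 2 × 10⁻¹²–2 × 10⁻⁶ M, alone or with 2 × 10⁻⁸ M AII, duplicate or triplicate. Aldosterone by RIA after CHCl3 extraction; pA2 values.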

Rattus norvegicus [4] = test: Tested in vivo on the angiotensin II induced rise of blood pressure after intravenous administration of 2.5 ug/kg in conscious rats; type: functional; outline: as §1
Rattus norvegicus [5] = test: Tested in vivo on the angiotensin II induced rise of blood pressure after intravenous administration of 20 ug/kg in conscious rats; type: functional; outline: as §1
Rattus norvegicus [6] = test: Tested in vivo on the angiotensin II induced rise of blood pressure after intravenous administration of 5 ug/kg in conscious rats; type: functional; outline: as §1

Row | SMILES | Blood pressure (Rattus norvegicus [1]) [mmHg] | pA2 [2] | Blood pressure (Rattus norvegicus [3]) [mmHg] | pA2 (Angiotensin II receptor) | Blood pressure (Rattus norvegicus [4]) [mmHg] | Blood pressure (Rattus norvegicus [5]) [mmHg] | Blood pressure (Rattus norvegicus [6]) [mmHg]
1 | CC[C@H](C)[C@H](NC(=O)[C@H](Cc1ccc(O)cc1)NC(=O)[C@@H](NC(=O)[C@H](CCCN=C(N)N)NC(=O)[C@H](C)O)C(C)C)C(=O)N[C@@H](Cc1c[nH]cn1)C(=O)N1CCC[C@H]1C(=O)O[C@@H](C)C(=O)O | 4.2 | 9.5 | 10 | 7.999 | 5.8 | 16.7 | 11.7
2 | CNCC(=O)N[C@@H](CCCN=C(N)N)C(=O)N[C@H](C(=O)N[C@@H](Cc1ccc(O)cc1)C(=O)N[C@H](C(=O)N[C@@H](Cc1c[nH]cn1)C(=O)N1CCC[C@H]1C(=O)N[C@@H](C)C(=O)O)C1CCCC1)C(C)C | 5.8 | 9.42 | 17.5 | 9.933 | 10 | 14.2 | 10
3 | CNCC(=O)N[C@@H](CCCN=C(N)N)C(=O)N[C@H](C(=O)N[C@@H](Cc1ccc(O)cc1)C(=O)N[C@H](C(=O)N[C@@H](Cc1c[nH]cn1)C(=O)N1CCC[C@H]1C(=O)N[C@@H](C)C(=O)O)C1CCCCC1)C(C)C | 10.29 | 11.18 | 16.4 | 9.981 | 17.9 | – | 16.9
4 | CC(C)[C@H](NC(=O)[C@H](CCCN=C(N)N)NC(=O)CO)C(=O)N[C@@H](Cc1ccc(O)cc1)C(=O)N[C@H](C(=O)N[C@@H](Cc1c[nH]cn1)C(=O)N1CCC[C@H]1C(=O)O[C@@H](C)C(=O)O)C1CCCCC1 (Glycolyl-RVY[Chg]HP[Lac]-OH) | 6.7 | 9.53 | 14.1 | 8.614 | 7.5 | 15.8 | 17.5
5 | CC(C)[C@H](NC(=O)[C@H](CCCN=C(N)N)NC(=O)[C@H](C)O)C(=O)N[C@@H](Cc1ccc(O)cc1)C(=O)N[C@H](C(=O)N[C@@H](Cc1c[nH]cn1)C(=O)N1CCC[C@H]1C(=O)O[C@@H](C)C(=O)O)C1CCCC1 (H-[Lac]RVY[Gly(cPent)]HP[Lac]-OH) | 5.8 | 8.52 | 10 | 8.392 | 5 | 15 | 5
6 | CNCC(=O)N[C@@H](CCCN=C(N)N)C(=O)N[C@H](C(=O)N[C@@H](Cc1ccc(O)cc1)C(=O)N[C@H](C(=O)N[C@@H](Cc1c[nH]cn1)C(=O)N1CCC[C@H]1C(=O)O[C@@H](C)C(=O)O)C1CCCCC1)C(C)C (H-[Sar]RVY[Chg]HP[Lac]-OH) | 3.6 | 11.29 | 8.6 | 10.39 | 5.7 | 8.3 | 12.1
7 | CNCC(=O)N[C@@H](CCCN=C(N)N)C(=O)N[C@H](C(=O)N[C@@H](Cc1ccc(O)cc1)C(=O)N[C@H](C(=O)N[C@@H](Cc1c[nH]cn1)C(=O)N1CCC[C@H]1C(=O)O[C@@H](C)C(=O)O)C1CCCC1)C(C)C (H-[Sar]RVY[Gly(cPent)]HP[Lac]-OH) | 5 | 11.09 | 11.7 | 9.649 | 10 | 11.7 | 9.2
8 | CNCC(=O)N[C@@H](CCCNC(=N)N)C(=O)N[C@H](C(=O)N[C@@H](Cc1ccc(O)cc1)C(=O)N[C@H](C(=O)N[C@@H](Cc1cnc[nH]1)C(=O)N1CCC[C@H]1C(=O)N[C@@H](C)C(=O)O)C(C)C)C(C)C [SARALASIN] | 7.9 | – | 15 | – | 9.3 | 20 | 12.1
